Results collected from several papers.
Protocols differ between the studies behind these lines.
Target: Aurora kinase A (AURKA, Homo sapiens, UniProt O14965)
One construct used (O14965 1-403): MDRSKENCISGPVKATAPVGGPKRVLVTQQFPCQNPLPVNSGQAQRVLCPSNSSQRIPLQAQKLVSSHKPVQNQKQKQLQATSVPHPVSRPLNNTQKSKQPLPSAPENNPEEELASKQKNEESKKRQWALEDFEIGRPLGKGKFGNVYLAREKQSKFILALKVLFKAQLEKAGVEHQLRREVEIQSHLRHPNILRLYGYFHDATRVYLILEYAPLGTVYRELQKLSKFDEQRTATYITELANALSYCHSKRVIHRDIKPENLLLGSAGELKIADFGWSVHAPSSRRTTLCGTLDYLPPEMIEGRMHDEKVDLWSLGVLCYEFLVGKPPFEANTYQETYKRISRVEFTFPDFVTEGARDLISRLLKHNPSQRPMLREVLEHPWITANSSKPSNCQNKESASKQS

With `C#Cc1cc(-c2cc(Nc3nc(N[C@@H](C)c4ccc(F)cn4)ncc3Cl)n[nH]2)ccc1C=O` the inhibition was 82% (enzyme activity; inhibitor; 0.2 µM).
For `C=CC(=O)N1CCC[C@@H](n2nc(-c3ccc(Oc4ccccc4)cc3)c3c(N)ncnc32)C1`, the inhibition was 5% (enzyme activity; inhibitor; 1 µM).
The activity vs control of `CC(=O)ON=C1C=CC(=C(C#N)c2ccccc2)C=C1` is reported as 66% (enzyme activity; inhibitor; ADP detection; 20 µM).
`CCCCC(=O)Nc1ccc(-c2ccc3ncn(CCC)c(=O)c3c2)cn1` has a remaining binding of 100% (binding; competition with immobilised ligand; 0.5 µM).
The remaining binding of `N#Cc1ccc(NC(=O)Nc2ccccc2)cc1` is reported as 80% (cell-free assay; competition with immobilised ligand; 25 µM).
For `C=CC(=O)N1CCC([C@@H]2CCNc3c(C(N)=O)c(-c4ccc(Oc5ccccc5)cc4)nn32)CC1`, the inhibition was 1% (enzyme activity; inhibitor; 1 µM).
For `C[C@H]1CC[C@H](n2c3cnccc3c3cnc(Nc4ccc5c(n4)CCN(C(=O)CO)C5)nc32)CC1`, the remaining binding was 100% (cell-free assay; competition with immobilised ligand; 1 µM).
`C1=C/COCc2cc(ccc2OCCN2CCCC2)Nc2nccc(n2)-c2cccc(c2)COC/1` gave a remaining binding of 81% (binding; 0.1 µM).
The remaining binding of `CN1CCN(C(=O)c2ccc(NC(=O)Nc3ccc(N(C)c4ccnc(Nc5ccc(CS(C)(=O)=O)cc5)n4)cc3)cc2)CC1` is reported as 0% (binding; competition with immobilised ligand; 1 µM).
With `COc1ccc2oc(-c3ccc4nc(N)oc4c3)c/c(=N\c3ccccc3NC(=O)CCN)c2c1` the remaining binding was 98% (binding; 1 µM).
